Test results published in ChEMBL document CHEMBL2384998, “Modular, efficient synthesis of asymmetrically substituted piperazine scaffolds as potent calcium channel blockers” (Bioorg Med Chem Lett, 2013).

Tests used:
Rattus norvegicus = organism: Rattus norvegicus; assay: Selectivity ratio of IC50 for rat cardiac Cav1.2 L-type channel to IC50 for rat brain Cav2.2 N-type channel
[1] = molecular target: Voltage-dependent N-type calcium channel subunit alpha-1B (Rattus norvegicus, UniProt Q02294); assay: Inhibition of rat brain Cav2.2 N-type channel expressed in HEK cells after 20 mins by FLIPR assay; type: cell-based, HEK293
Voltage-dependent N-type calcium channel subunit alpha-1B, sequence (Q02294 whole entry): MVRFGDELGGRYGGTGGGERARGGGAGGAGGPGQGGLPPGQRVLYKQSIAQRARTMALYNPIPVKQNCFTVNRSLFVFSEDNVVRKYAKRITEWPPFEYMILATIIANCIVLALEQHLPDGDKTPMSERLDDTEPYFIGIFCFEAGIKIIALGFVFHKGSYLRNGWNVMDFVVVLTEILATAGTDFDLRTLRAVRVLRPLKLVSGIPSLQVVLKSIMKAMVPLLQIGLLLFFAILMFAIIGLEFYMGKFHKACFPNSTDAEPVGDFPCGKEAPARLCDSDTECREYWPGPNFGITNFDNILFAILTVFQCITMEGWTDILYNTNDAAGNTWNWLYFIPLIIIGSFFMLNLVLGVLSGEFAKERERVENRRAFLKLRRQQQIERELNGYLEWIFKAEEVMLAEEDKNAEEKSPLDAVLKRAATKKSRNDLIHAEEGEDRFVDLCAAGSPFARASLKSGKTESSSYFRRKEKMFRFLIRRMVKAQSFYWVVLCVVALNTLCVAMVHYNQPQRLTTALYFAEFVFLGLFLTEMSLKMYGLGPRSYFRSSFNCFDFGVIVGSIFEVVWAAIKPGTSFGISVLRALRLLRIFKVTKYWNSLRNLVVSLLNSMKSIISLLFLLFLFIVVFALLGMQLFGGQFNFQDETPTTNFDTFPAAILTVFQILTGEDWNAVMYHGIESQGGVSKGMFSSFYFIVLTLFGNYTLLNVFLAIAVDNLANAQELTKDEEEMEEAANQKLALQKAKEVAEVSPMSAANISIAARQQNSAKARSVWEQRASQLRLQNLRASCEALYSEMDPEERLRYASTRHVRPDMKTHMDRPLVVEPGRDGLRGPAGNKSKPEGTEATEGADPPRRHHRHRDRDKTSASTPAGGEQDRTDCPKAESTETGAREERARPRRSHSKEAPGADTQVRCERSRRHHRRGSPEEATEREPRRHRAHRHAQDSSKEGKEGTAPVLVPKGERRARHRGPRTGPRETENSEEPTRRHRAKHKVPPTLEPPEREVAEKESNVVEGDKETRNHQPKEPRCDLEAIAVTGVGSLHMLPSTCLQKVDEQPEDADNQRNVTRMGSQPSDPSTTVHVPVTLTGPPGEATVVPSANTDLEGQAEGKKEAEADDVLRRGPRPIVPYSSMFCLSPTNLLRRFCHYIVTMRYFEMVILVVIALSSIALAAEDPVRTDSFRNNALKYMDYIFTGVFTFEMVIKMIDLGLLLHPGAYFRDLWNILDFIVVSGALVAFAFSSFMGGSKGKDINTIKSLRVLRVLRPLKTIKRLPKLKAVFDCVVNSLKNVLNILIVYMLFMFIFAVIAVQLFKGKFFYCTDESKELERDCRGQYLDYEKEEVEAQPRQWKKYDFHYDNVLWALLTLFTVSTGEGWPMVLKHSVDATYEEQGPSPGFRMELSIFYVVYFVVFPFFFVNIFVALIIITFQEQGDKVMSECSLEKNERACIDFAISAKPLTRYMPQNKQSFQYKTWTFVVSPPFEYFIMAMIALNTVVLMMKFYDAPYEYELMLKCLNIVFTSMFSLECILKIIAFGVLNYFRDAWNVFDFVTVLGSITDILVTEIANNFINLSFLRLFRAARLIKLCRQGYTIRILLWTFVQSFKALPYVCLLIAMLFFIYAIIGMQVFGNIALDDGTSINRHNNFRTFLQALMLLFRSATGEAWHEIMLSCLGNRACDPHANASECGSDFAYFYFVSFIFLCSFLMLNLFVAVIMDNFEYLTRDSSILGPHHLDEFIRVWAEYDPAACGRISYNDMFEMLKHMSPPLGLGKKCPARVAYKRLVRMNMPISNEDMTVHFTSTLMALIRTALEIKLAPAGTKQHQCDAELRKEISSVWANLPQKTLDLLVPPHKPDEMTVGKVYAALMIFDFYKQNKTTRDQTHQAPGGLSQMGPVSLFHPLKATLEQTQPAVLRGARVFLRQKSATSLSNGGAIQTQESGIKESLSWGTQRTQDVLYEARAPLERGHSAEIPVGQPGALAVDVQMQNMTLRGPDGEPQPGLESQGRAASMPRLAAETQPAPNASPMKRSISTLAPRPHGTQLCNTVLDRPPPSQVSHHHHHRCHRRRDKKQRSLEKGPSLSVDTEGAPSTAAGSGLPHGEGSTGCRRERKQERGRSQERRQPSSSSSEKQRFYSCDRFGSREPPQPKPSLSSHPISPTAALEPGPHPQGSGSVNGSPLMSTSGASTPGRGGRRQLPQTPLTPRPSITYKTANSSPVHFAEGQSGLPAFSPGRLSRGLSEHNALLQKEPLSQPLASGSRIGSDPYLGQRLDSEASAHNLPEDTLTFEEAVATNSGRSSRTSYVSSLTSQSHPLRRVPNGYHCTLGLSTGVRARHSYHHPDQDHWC
How it was run: (§1)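 Fluorescence Ca²⁺ influx read by FLIPR with the Ca²⁺ indicator dye Fluo-4. Each compound was tested as an 8-point concentration-response profile spanning 0.003–10 μM, giving IC50. Membrane potential and channel state were set by changing the external potassium ion concentration.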

[2] = molecular target: Voltage-dependent L-type calcium channel subunit alpha-1C (Rattus norvegicus, UniProt P22002); assay: Inhibition of rat cardiac Cav1.2 L-type channel expressed in HEK cells after 20 mins by FLIPR assay; type: cell-based, HEK293
Voltage-dependent L-type calcium channel subunit alpha-1C, sequence (P22002 whole entry): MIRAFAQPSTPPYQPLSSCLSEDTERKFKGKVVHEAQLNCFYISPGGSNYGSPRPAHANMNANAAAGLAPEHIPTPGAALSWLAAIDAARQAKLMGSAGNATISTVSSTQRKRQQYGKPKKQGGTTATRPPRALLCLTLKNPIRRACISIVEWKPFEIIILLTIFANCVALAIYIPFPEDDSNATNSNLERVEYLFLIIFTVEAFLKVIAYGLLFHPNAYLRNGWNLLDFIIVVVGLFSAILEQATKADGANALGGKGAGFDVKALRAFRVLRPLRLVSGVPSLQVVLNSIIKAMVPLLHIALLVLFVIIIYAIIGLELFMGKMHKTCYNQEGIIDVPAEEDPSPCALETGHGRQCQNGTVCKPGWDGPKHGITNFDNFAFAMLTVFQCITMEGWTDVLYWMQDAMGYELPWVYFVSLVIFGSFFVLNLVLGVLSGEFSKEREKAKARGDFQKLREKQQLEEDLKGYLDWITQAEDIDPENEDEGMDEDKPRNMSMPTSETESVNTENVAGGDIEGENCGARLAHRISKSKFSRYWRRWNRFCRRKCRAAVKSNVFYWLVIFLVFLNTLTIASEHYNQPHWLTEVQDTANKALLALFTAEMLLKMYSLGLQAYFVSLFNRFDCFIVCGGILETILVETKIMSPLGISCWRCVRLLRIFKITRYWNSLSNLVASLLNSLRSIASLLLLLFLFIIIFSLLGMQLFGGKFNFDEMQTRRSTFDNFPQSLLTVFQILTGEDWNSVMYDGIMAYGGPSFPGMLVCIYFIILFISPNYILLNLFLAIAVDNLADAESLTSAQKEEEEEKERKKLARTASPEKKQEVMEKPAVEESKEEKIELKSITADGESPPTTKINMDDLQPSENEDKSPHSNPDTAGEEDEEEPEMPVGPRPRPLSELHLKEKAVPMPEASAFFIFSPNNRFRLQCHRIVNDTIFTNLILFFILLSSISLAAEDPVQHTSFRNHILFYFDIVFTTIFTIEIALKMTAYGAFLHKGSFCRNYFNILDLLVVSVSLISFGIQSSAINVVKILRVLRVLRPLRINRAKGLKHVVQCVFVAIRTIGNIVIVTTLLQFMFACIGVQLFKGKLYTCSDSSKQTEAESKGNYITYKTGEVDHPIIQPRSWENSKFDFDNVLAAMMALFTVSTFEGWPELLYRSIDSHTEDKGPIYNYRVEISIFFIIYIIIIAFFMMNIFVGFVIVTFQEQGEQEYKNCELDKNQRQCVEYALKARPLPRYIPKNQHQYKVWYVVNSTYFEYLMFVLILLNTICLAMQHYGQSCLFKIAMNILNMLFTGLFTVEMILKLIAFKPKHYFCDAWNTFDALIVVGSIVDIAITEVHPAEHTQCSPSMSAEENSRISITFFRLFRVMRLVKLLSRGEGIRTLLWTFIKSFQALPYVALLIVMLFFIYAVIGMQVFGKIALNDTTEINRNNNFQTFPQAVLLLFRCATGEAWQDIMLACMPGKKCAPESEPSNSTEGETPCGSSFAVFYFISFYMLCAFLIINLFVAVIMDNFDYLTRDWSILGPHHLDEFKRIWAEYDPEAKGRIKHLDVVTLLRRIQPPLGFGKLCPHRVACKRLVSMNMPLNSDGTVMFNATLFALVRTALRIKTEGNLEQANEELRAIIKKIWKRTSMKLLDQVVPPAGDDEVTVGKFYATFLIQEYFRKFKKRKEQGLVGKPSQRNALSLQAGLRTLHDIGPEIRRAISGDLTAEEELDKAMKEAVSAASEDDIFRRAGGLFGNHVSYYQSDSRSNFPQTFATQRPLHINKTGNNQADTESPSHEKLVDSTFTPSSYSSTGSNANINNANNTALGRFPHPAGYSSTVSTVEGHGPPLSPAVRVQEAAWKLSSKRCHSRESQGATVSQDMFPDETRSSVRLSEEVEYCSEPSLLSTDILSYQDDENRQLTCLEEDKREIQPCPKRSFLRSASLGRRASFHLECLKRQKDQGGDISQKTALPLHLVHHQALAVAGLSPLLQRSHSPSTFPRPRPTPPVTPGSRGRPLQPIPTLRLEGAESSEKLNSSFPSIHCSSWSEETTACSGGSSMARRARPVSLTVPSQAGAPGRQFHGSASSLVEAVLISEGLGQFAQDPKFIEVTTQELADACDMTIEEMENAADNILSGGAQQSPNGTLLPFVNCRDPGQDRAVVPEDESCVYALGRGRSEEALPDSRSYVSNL
How it was run: as §1

| Structure (SMILES) | Ratio IC50 (Rattus norvegicus) | IC50 [1] [µM] | IC50 [2] [µM] |
| --- | --- | --- | --- |
| C[C@@H]1CN(C(c2ccccc2)c2ccccc2)[C@H](Cc2ccccc2)CN1 | 0.4 | 4.34 | 1.78 |
| CCCCC[C@@H]1CN[C@H](C)CN1Cc1ccccc1 (relative stereo) | 0.9 | 9.84 | 9.23 |
| CCCCCCCCC[C@@H]1CN[C@H](C)CN1Cc1ccccc1 (relative stereo) | 0.6 | 10 | 5.6 |
| CCCCC[C@@H]1CN[C@H](C)CN1C(c1ccccc1)c1ccccc1 (relative stereo) | 0.7 | 2.4 | 1.78 |
| C[C@@H]1CN(C(c2ccccc2)c2ccccc2)[C@H](CCCCO[Si](C)(C)C(C)(C)C)CN1 (relative stereo) | 1.4 | 1.07 | 1.53 |
| C[C@@H]1CN(C(c2ccccc2)c2ccccc2)[C@H](CCCO[Si](C)(C)C(C)(C)C)CN1 (relative stereo) | 0.7 | 10 | 6.8 |
| Cc1ccc(S(=O)(=O)N2C[C@@H](CCCO[Si](C)(C)C(C)(C)C)N(C(c3ccccc3)c3ccccc3)C[C@H]2C)cc1 (relative stereo) | 2 | 2.6 | 5.1 |
| Cc1ccc(S(=O)(=O)N2C[C@@H](CCCCO[Si](C)(C)C(C)(C)C)N(C(c3ccccc3)c3ccccc3)C[C@H]2C)cc1 (relative stereo) | 1.7 | 4.7 | 8.2 |
| C[C@@H]1CN(C(c2ccccc2)c2ccccc2)[C@H](CCCCO[Si](C)(C)C(C)(C)C)CN1S(=O)(=O)c1ccc(C(F)(F)F)cc1 (relative stereo) | 1 | 10 | 10 |
| C[C@@H]1CN(C(c2ccccc2)c2ccccc2)[C@H](CCCCO)CN1 (relative stereo) | 6 | 0.85 | 5.4 |
| C[C@@H]1CN(Cc2ccccc2)[C@H](CCCCO)CN1 (relative stereo) | – | 9.6 | 10 |
| C[C@@H]1CN(Cc2ccc(F)cc2)[C@H](Cc2ccccc2)CN1 (relative stereo) | 1.2 | 8.37 | 10 |
| C[C@@H]1CN(Cc2ccc(F)cc2)[C@H](Cc2ccccc2)CN1S(=O)(=O)c1ccc(C(F)(F)F)cc1 (relative stereo) | 1 | 10 | 10 |
| C[C@@H]1CN(Cc2ccc(F)cc2)[C@H](Cc2ccccc2)CN1C(=O)C(c1ccccc1)c1ccccc1 (relative stereo) | – | 10 | – |
| C[C@@H]1CN(Cc2ccccc2)[C@H](Cc2ccccc2)CN1 (relative stereo) | 1 | 10 | 10 |
| C[C@@H]1CN(Cc2ccccc2)[C@H](Cc2ccccc2)CN1S(=O)(=O)c1ccc(C(F)(F)F)cc1 (relative stereo) | 1 | 10 | 10 |
| C[C@@H]1CN(Cc2ccccc2)[C@H](CCCCO[Si](C)(C)C(C)(C)C)CN1 (relative stereo) | 0.7 | 4.85 | 3.34 |
